Screening results from PubChem.
Only some compounds are listed: those with a hit (about 5.8% of all), similar ones and a draw of the others.
Pf Dd2 growth = P. falciparum Dd2 growth inhibition. activity change, % at 10 µM. actives 2.3% (n = 94,000). AID 1159554. SYBR Green, 72 h; stronger effect = lower value; in the data active = activity change below about -80%; inconclusive = no clear call, values can overlap the other calls
KDM4C inh = inhibitors of human demethylase GASC-1 KDM4C | GST-KDM4C 2-372, H3K9me3 peptide, LANCE TR-FRET | Q9H3R0 | AID 720574 | inhibition, % at 12.5 µM | actives 0.15% (n = 96,000);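 active = mean replicate inhibition above about 25%, with at least 55% of replicates also reaching it, limit read from the data, passing the limit was not always enough; inconclusive = only one of those two conditions met; inactive = neither condition met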
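Test system – GST-tagged GASC-1 (JMJD2C) catalytic fragment, aa 2-372 · Medium – HEPES buffer, pH 7.5, plus ascorbate · Reagent – H3K9me3 peptide with Fe(II)/2OG · Compound – one test concentration per compound · Timing – 30 min reaction, 60 min detection, RT · Technique – TR-FRET with Eu antibody and ULight streptavidin, EDTA stop · Read-out basis – inhibition from TR-FRET ratio decrease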
T cruzi growth-1 = blocks T. cruzi growth in NIH3T3 culture; actives 5.9% (n = 77,000); AID 624255; inhibition, % at 8.34 µM; T. cruzi beta-gal in NIH3T3, GalScreen luminescence, 90 h;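 active = mean inhibition above about 93%, with at least 55% of replicates each passing it, limit read from the data, passing the limit was not always enough; inconclusive = only one of those two conditions holds; inactive = neither condition holds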
IDH1 R132H inh = blocks human IDH1 R132H reductase activity; actives 0.18% (n = 70,000); inhibition, % at 10 µM; diaphorase/resazurin fluorescence, 60 min; in the data active = inhibition above about 34%; inconclusive = no clear call, values can overlap the other calls; inactive = below about 11%
Target sequence (O75874 whole entry R132H): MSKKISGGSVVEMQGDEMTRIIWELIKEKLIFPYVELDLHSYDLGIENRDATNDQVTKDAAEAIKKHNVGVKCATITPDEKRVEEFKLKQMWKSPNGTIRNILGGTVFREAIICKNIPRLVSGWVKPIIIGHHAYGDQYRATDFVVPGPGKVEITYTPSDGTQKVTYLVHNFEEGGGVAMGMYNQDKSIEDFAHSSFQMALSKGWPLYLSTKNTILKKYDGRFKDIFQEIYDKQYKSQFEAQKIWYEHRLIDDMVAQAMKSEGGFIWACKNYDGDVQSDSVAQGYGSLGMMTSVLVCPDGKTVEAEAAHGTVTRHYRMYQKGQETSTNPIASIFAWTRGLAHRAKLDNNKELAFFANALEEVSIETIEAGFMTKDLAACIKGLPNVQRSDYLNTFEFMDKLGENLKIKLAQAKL
T cruzi growth-2 = blocks T. cruzi growth in NIH3T3 host cells; shares compounds with T cruzi growth-1; T. cruzi beta-gal in NIH3T3, GalScreen luminescence, 90 h; inhibition, % at 8.35 µM; actives 72% (n = 5,600);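 active = mean replicate inhibition above about 95% and at least 55% of replicates individually reaching it, limit read from the data; inconclusive = only one of the two criteria is met; inactive = neither criterion is met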
T cruzi growth-3 = inhibitors of T. cruzi proliferation; shares compounds with T cruzi growth-1; inhibition, % at 2.09 µM; T. cruzi beta-gal in NIH3T3, GalScreen luminescence, 90 h; actives 21% (n = 5,600);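 active = mean inhibition above about 95%, with at least 55% of replicates also reaching it, limit read from the data; inconclusive = meets just one of the two conditions; inactive = meets neither condition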
3T3 cytotox = cytotoxicity in mouse NIH/3T3 fibroblasts | shares compounds with T cruzi growth-1 | NIH/3T3 viability, CellTiter-Glo ATP luminescence, 90 h | cytotoxicity (signal decrease), % at 8.35 µM | actives 14% (n = 5,600) | AID 651742;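 active = mean signal decrease across replicates above about 35% based on untreated-well scatter, with enough replicates individually passing, limit read from the data; inconclusive = no rule stated though some were filed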
3T3 cytotox 2 = NIH/3T3 (mouse) viability loss | shares compounds with T cruzi growth-1 | NIH/3T3 viability, CellTiter-Glo ATP luminescence, 90 h | inhibition, % at 24.9 µM | actives 56% (n = 5,600);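 active = mean loss of cell viability signal at or above a set limit, and enough replicates individually reaching it; inconclusive = meets only the mean limit or only the replicate share; inactive = meets neither condition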
Hits are given with their value; - = inactive; ? = inconclusive; . = no result shown.

SMILES | Pf Dd2 growth | KDM4C inh | T cruzi growth-1 | IDH1 R132H inh | T cruzi growth-2 | T cruzi growth-3 | 3T3 cytotox | 3T3 cytotox 2
CCCN(C)C[C@H]1OCCCC[C@@H](C)Oc2ccc(NC(=O)C3CCCCC3)cc2C(=O)N([C@H](C)CO)C[C@@H]1C | - | - | - | . | . | . | . | .
Cc1ccc(S(=O)(=O)N2CC[C@@H]3[C@H](CO)Nc4ccc(C#Cc5ccccc5F)cc4[C@@H]32)cc1 | - | - | - | . | . | . | . | .
C[C@@H]1CCCCO[C@@H](CN(C)S(=O)(=O)c2ccc(Cl)cc2)[C@H](C)CN([C@@H](C)CO)C(=O)c2cc(NC(=O)NC3CCCCC3)ccc2O1 | . | - | 100.4 | . | 110.7 | - | - | -
CCC(=O)N1CCCCN2[C@H](CO)[C@@H](c3ccc(C#Cc4ccccc4F)cc3)[C@@H]2C1 | - | - | ? | . | 101 | - | - | 104
C[C@@H]1CN([C@H](C)CO)C(=O)c2c(c3ccccc3n2C)-c2ccccc2CO[C@H]1CN(C)Cc1ccc(Cl)c(Cl)c1 | -88.7 | - | . | . | . | . | . | .
N#C[C@H]1[C@@H](c2ccccc2)[C@@H](CO)N1C(=O)Cc1ccccc1 | - | - | 102 | - | - | - | - | -
C[C@H]1CCCCO[C@H](CN(C)S(=O)(=O)c2ccc(Cl)cc2)[C@@H](C)CN([C@@H](C)CO)C(=O)c2cc(NS(=O)(=O)c3ccc(F)cc3)ccc2O1 | - | - | 103 | - | ? | 110 | - | -
C[C@@H]1CN([C@@H](C)CO)C(=O)c2cc(NC(=O)Nc3ccc(F)cc3)ccc2O[C@@H](C)CCCCO[C@H]1CN(C)Cc1ccc(C(F)(F)F)cc1 | ? | - | 109 | - | 100 | 112 | - | -
N#Cc1ccc(-c2ccc([C@H]3[C@H](CO)N4CCCCN(S(=O)(=O)c5ccccc5)C[C@@H]34)cc2)cc1 | - | - | 116 | . | 108 | - | 51 | 88
C[C@@H]1CN([C@H](C)CO)C(=O)c2cc(NC(=O)Nc3ccc(C(F)(F)F)cc3)ccc2O[C@@H](C)CCCCO[C@@H]1CN(C)Cc1ccncc1 | - | - | - | . | . | . | . | .
NC(=O)C1CCN(CCC(=O)Nc2ccc(F)cc2)CC1 | . | . | . | - | . | . | . | .
C/C=C/c1ccc([C@@H]2[C@@H](CNC(=O)CC3CC3)N(C(=O)CC)[C@H]2CO)cc1 | - | - | 113 | . | - | - | - | -
C[C@H](CO)N1C[C@H](C)[C@@H](CN(C)C(=O)Nc2ccc3c(c2)OCO3)Oc2cc(C#Cc3ccccc3)ccc2S1(=O)=O | - | - | 131 | - | 104 | - | - | -
CC(C)NC(=O)N1CCCCN2[C@H](CO)[C@H](c3ccc(C4=CCCC4)cc3)[C@@H]2C1 | - | - | 117.0 | . | 113.2 | 105.9 | - | -
C[C@H]1CN([C@@H](C)CO)C(=O)c2cccc(NC(=O)c3ccncc3)c2O[C@@H]1CN(C)Cc1ccc2c(c1)OCO2 | - | - | 100 | - | - | - | - | -
CC(C)CC#Cc1ccc2c(c1)O[C@@H](CN(C)C(=O)NC1CCCC1)[C@H](C)CN([C@@H](C)CO)S2(=O)=O | - | - | 118 | - | 100 | - | - | -
Cc1ccc(OCC(=O)Nc2ccc3oc(-c4cccnc4)nc3c2)cc1C | . | . | . | - | . | . | . | .
Cc1ccc(S(=O)(=O)N2C[C@H](O)COC[C@@H]3O[C@@H](CC(=O)N[C@@H]4CCN(Cc5ccccc5)C4)CC[C@H]32)cc1 | - | - | - | . | . | . | . | .
N#C[C@@H]1N[C@@H](CO)[C@@H]1c1ccc(-c2ccccc2F)cc1 | - | - | ? | . | - | - | - | -
O=C(N/N=C/c1ccc(F)cc1)c1ccccc1O | . | . | . | - | . | . | . | .
c1ccc(-c2nnc(SCc3nc4ccccc4s3)n2-c2ccccc2)cc1 | . | . | . | - | . | . | . | .
COc1ccc(-c2ccc([C@H]3[C@@H](C#N)N(C(=O)NC4CCCCC4)[C@H]3CO)cc2)cc1 | - | - | 102 | . | 97 | - | - | 35
O=C1c2cccc3cccc(c23)C(=O)N1CCCSc1nnc(-c2ccncc2)n1-c1ccccc1 | . | . | . | - | . | . | . | .
O=C(COc1cc(Cl)c(Cl)cc1Cl)Nc1ccccc1[N+](=O)[O-] | . | . | . | - | . | . | . | .
COc1ccc(NC(=O)Nc2ccc3c(c2)C(=O)N([C@@H](C)CO)C[C@@H](C)[C@H](CN(C)C(=O)Nc2ccc(C(F)(F)F)cc2)OCCCC[C@@H](C)O3)cc1 | - | - | 114 | - | 109 | 109 | - | -
SMILES | Pf Dd2 growth | KDM4C inh | T cruzi growth-1 | IDH1 R132H inh | T cruzi growth-2 | T cruzi growth-3 | 3T3 cytotox | 3T3 cytotox 2
O=C(C[C@@H]1CC[C@H]2[C@@H](COC[C@H](O)CN2C(=O)Nc2ccc(Cl)c(Cl)c2)O1)NCc1ccc(Cl)cc1 | - | - | - | . | . | . | . | .
COc1ccc(C#Cc2ccc([C@H]3[C@H]4CN(C(=O)c5ccncc5)CCCCN4[C@H]3CO)cc2)cc1 | - | - | 104.8 | . | - | - | 50.0 | 53.8
COC(=O)CNS(=O)(=O)c1ccccc1[N+](=O)[O-] | . | . | . | - | . | . | . | .
COc1cc(OC)cc(-c2nnc(SCC(=O)NC3CC4CCC3C4)o2)c1 (stereo unspecified) | . | . | . | - | . | . | . | .
C[C@H](CO)N1C[C@H](C)[C@@H](CN(C)C(=O)Nc2ccc(C(F)(F)F)cc2)OCCCC[C@H](C)Oc2ccc(NS(=O)(=O)c3ccccc3)cc2C1=O | - | - | ? | . | 114 | - | - | -
N#Cc1cccc(-c2ccc(C3[C@@H]4CN(C(=O)c5ccncc5)C[C@H]3N4)cc2)c1 (stereo partly specified) | - | - | . | . | . | . | . | .
Cn1c(=O)c2[nH]c(-c3ccc(Cl)cc3)c(O)c2n(C)c1=O | . | . | . | - | . | . | . | .
COc1ccc(NC(=O)N2CCCCN3[C@H](CO)[C@H](c4ccc(C#Cc5ccccc5)cc4)[C@H]3C2)cc1 | - | . | - | . | . | . | . | .
CN(C)C(=O)c1cccc(-c2ccc([C@@H]3[C@H](CO)N4CCCCN(C(=O)C5CCC5)C[C@@H]34)cc2)c1 | - | - | 104 | . | - | - | - | -
Cc1ccc(-c2ccc3c(c2)O[C@@H](CN(C)Cc2ccncc2)[C@@H](C)CN([C@H](C)CO)S3(=O)=O)cc1 | - | - | 123 | - | 97 | 101 | - | 94
